Measured values: ChEMBL document CHEMBL1156237, “Antiviral activity of benzimidazole derivatives. II. Antiviral activity of 2-phenylbenzimidazole derivatives” (Bioorg Med Chem, 2010)
The source made the active and inactive calls. The rule behind the calls is not given here.

Tested on: Human alphaherpesvirus 1
Test: Antiviral activity against HSV1 KOS infected in african green monkey Vero cells after 3 days by plaque reduction assay
Format: functional, organism-based
Settings: Human alphaherpesvirus 1, KOS, 72 h
Summary of the method: (§1)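 Plaque reduction assay. Vero 76 cells at 2 × 10^5/well, grown overnight to confluence in D-MEM with 10% FBS. Infected 2 h with 50–100 PFU/well, unadsorbed virus removed. Overlay of D-MEM with 1% inactivated FBS and 0.75% methylcellulose, with or without serial compound dilutions. Incubated at 37 °C for 3 days (HSV-1 KOS, CVB-2 Ohio-1) or 5 days (RSV A2). Fixed and stained with crystal violet in 50% ethanol; plaques counted; EC50 by linear regression.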
In the case of `CC(=O)Nc1ccc(-c2nc3ccccc3[nH]2)cc1`, the EC50 is reported as > 100 µM. For `O=C(CN1CCOCC1)Nc1ccc(-c2nc3ccccc3[nH]2)cc1`, the EC50 was > 100 µM. For `O=C(CN1CCCCC1)Nc1ccc(-c2nc3ccccc3[nH]2)cc1`, the EC50 was > 100 µM. In the case of `O=C(CN1CCOCC1)Nc1ccc(-c2nc3cc(C(F)(F)F)ccc3[nH]2)cc1`, the EC50 is reported as > 100 µM. For `O=C(CN1CCCC1)Nc1ccc(-c2nc3ccccc3[nH]2)cc1`, the EC50 was > 100 µM.

Tested on: Bovine viral diarrhea virus 1
Test: Antiviral activity against Bovine viral diarrhea virus NADL infected in MDBK cells assessed as protection from virus-induced cytopathogenicity after 3 to 4 days by MTT method
Format: functional, organism-based, Bovine viral diarrhea virus 1-NADL
Settings: Bovine viral diarrhea virus isolates and strains, MDBK
Summary of the method: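 Cytopathogenicity protection assay. MDBK cells at 3 × 10^4/well, grown overnight to confluence. Infected with BVDV NADL at m.o.i. 0.01 in MEM-E with 0.5% inactivated FBS, 1 mM Na pyruvate and 1% kanamycin. Serial compound dilutions added after 1 h. After 3–4 days at 37 °C, viability read by MTT; EC50 is the concentration giving 50% protection.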
`CC(=O)Nc1ccc(-c2nc3ccccc3[nH]2)cc1` gave an EC50 of 90 µM. For `O=C(CN1CCOCC1)Nc1ccc(-c2nc3ccccc3[nH]2)cc1`, the EC50 was > 77 µM. For `O=C(CN1CCCCC1)Nc1ccc(-c2nc3ccccc3[nH]2)cc1`, the EC50 was 7 µM. With `O=C(CN1CCOCC1)Nc1ccc(-c2nc3cc(C(F)(F)F)ccc3[nH]2)cc1` the EC50 was > 100 µM. With `O=C(CN1CCCC1)Nc1ccc(-c2nc3ccccc3[nH]2)cc1` the EC50 was 10 µM.

Tested on: Human immunodeficiency virus 1
Test: Antiviral activity against HIV1 3B infected in human MT4 cells assessed as protection from virus-induced cytopathogenicity after 4 days by MTT method
Format: functional, organism-based
Settings: not given
Summary of the method: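 MT-4 cells, 1 × 10^4/well in RPMI with or without serial compound dilutions, infected with HIV-1 IIIB, 100 CCID50 (m.o.i. 0.01). Protection from virus-induced cytopathogenicity read by MTT.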
With `CC(=O)Nc1ccc(-c2nc3ccccc3[nH]2)cc1` the Activity was “inactive”. With `O=C(CN1CCOCC1)Nc1ccc(-c2nc3ccccc3[nH]2)cc1` the Activity was “inactive”. For `O=C(CN1CCCCC1)Nc1ccc(-c2nc3ccccc3[nH]2)cc1`, the Activity was “inactive”. In the case of `O=C(CN1CCOCC1)Nc1ccc(-c2nc3cc(C(F)(F)F)ccc3[nH]2)cc1`, the Activity is reported as “inactive”. With `O=C(CN1CCCC1)Nc1ccc(-c2nc3ccccc3[nH]2)cc1` the Activity was “inactive”.

Tested on: not listed separately
Test: Cytotoxicity against african green monkey Vero cells
Format: cell-based
Settings: chlorocebus sabaeus
Summary of the method: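 Vero 76 monolayers exposed to serial compound dilutions, run in parallel on the same 24-well plates as the plaque-reduction assays. CC50 is the concentration reducing viability of mock-infected cells by 50%.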
For `CC(=O)Nc1ccc(-c2nc3ccccc3[nH]2)cc1`, the CC50 was > 100 µM. For `O=C(CN1CCOCC1)Nc1ccc(-c2nc3ccccc3[nH]2)cc1`, the CC50 was > 100 µM. For `O=C(CN1CCCCC1)Nc1ccc(-c2nc3ccccc3[nH]2)cc1`, the CC50 was > 100 µM. With `O=C(CN1CCOCC1)Nc1ccc(-c2nc3cc(C(F)(F)F)ccc3[nH]2)cc1` the CC50 was > 100 µM. For `O=C(CN1CCCC1)Nc1ccc(-c2nc3ccccc3[nH]2)cc1`, the CC50 was > 100 µM.

Tested on: not listed separately
Test: Cytotoxicity against MDBK cells after 48 to 96 hrs by MTT assay
Format: cell-based, Bos taurus
Settings: cattle, MDBK cells
Summary of the method: (§2)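 Cell seeding: MDBK at 6 × 10^5 cells/mL in MEM-E with 10% horse serum and 1 mM Na pyruvate; BHK at 1 × 10^6 cells/mL in MEM-E with 10% FBS. Serial compound dilutions, 37 °C, 5% CO2. Viability of mock-infected cells by MTT after 48–96 h; CC50 is the concentration reducing viability by 50%.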
In the case of `CC(=O)Nc1ccc(-c2nc3ccccc3[nH]2)cc1`, the CC50 is reported as > 100 µM. `O=C(CN1CCOCC1)Nc1ccc(-c2nc3ccccc3[nH]2)cc1` gave a CC50 of 77 µM. Work on `O=C(CN1CCCCC1)Nc1ccc(-c2nc3ccccc3[nH]2)cc1` yielded a CC50 of 18 µM. With `O=C(CN1CCOCC1)Nc1ccc(-c2nc3cc(C(F)(F)F)ccc3[nH]2)cc1` the CC50 was > 100 µM. Molecule `O=C(CN1CCCC1)Nc1ccc(-c2nc3ccccc3[nH]2)cc1` has a CC50 of 70 µM.

Tested on: not listed separately
Test: Cytotoxicity against BHK cells after 48 to 96 hrs by MTT assay
Format: cell-based, Mesocricetus auratus
Settings: hamster
Summary of the method: as §2
In the case of `CC(=O)Nc1ccc(-c2nc3ccccc3[nH]2)cc1`, the CC50 is reported as > 100 µM. With `O=C(CN1CCOCC1)Nc1ccc(-c2nc3ccccc3[nH]2)cc1` the CC50 was > 100 µM. Molecule `O=C(CN1CCCCC1)Nc1ccc(-c2nc3ccccc3[nH]2)cc1` has a CC50 of 31 µM. In the case of `O=C(CN1CCOCC1)Nc1ccc(-c2nc3cc(C(F)(F)F)ccc3[nH]2)cc1`, the CC50 is reported as 86 µM. In the case of `O=C(CN1CCCC1)Nc1ccc(-c2nc3ccccc3[nH]2)cc1`, the CC50 is reported as 55 µM.

Tested on: Poliovirus 1
Test: Antiviral activity against Polio virus type1 Sabin strain Chat infected in african green monkey Vero cells after 2 days by plaque reduction assay
Format: functional, organism-based, Human poliovirus 1 strain Sabin
Settings: Enterovirus C, 48 h
For `CC(=O)Nc1ccc(-c2nc3ccccc3[nH]2)cc1`, the EC50 was > 100 µM. In the case of `O=C(CN1CCOCC1)Nc1ccc(-c2nc3ccccc3[nH]2)cc1`, the EC50 is reported as > 100 µM. With `O=C(CN1CCCCC1)Nc1ccc(-c2nc3ccccc3[nH]2)cc1` the EC50 was > 100 µM. For `O=C(CN1CCOCC1)Nc1ccc(-c2nc3cc(C(F)(F)F)ccc3[nH]2)cc1`, the EC50 was > 100 µM. Work on `O=C(CN1CCCC1)Nc1ccc(-c2nc3ccccc3[nH]2)cc1` yielded an EC50 of 90 µM.

Tested on: Vesicular stomatitis virus
Test: Antiviral activity against VSV Indiana lab infected in african green monkey Vero cells after 2 days by plaque reduction assay
Format: functional, organism-based
Settings: not given
For `CC(=O)Nc1ccc(-c2nc3ccccc3[nH]2)cc1`, the Activity was “inactive”. In the case of `O=C(CN1CCOCC1)Nc1ccc(-c2nc3ccccc3[nH]2)cc1`, the Activity is reported as “inactive”. With `O=C(CN1CCCCC1)Nc1ccc(-c2nc3ccccc3[nH]2)cc1` the Activity was “inactive”. In the case of `O=C(CN1CCOCC1)Nc1ccc(-c2nc3cc(C(F)(F)F)ccc3[nH]2)cc1`, the Activity is reported as “inactive”. In the case of `O=C(CN1CCCC1)Nc1ccc(-c2nc3ccccc3[nH]2)cc1`, the Activity is reported as “inactive”.

Tested on: not listed separately
Test: Cytotoxicity against human MT4 cells after 96 hrs by MTT assay
Format: cell-based
Settings: MT4 cells
Summary of the method: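 Exponentially growing MT-4 cells at 1 × 10^5 cells/mL in RPMI-1640 with 10% FCS, exposed to serial compound dilutions at 37 °C, 5% CO2. Viability by MTT after 96 h; CC50 is the concentration reducing viability of mock-infected cells by 50%.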
Work on `CC(=O)Nc1ccc(-c2nc3ccccc3[nH]2)cc1` yielded a CC50 at 96 h of 100 µM. `O=C(CN1CCOCC1)Nc1ccc(-c2nc3ccccc3[nH]2)cc1` gave a CC50 at 96 h of 100 µM. `O=C(CN1CCCCC1)Nc1ccc(-c2nc3ccccc3[nH]2)cc1` showed a CC50 at 96 h of 31 µM. With `O=C(CN1CCOCC1)Nc1ccc(-c2nc3cc(C(F)(F)F)ccc3[nH]2)cc1` the CC50 at 96 h was > 100 µM. For `O=C(CN1CCCC1)Nc1ccc(-c2nc3ccccc3[nH]2)cc1`, the CC50 at 96 h was 40 µM.

Tested on: Yellow fever virus
Test: Antiviral activity against Yellow fever virus 17D infected in BHK cells assessed as protection from virus-induced cytopathogenicity after 3 to 4 days by MTT method
Format: functional, organism-based
Settings: not given
In the case of `CC(=O)Nc1ccc(-c2nc3ccccc3[nH]2)cc1`, the EC50 is reported as > 100 µM. For `O=C(CN1CCOCC1)Nc1ccc(-c2nc3ccccc3[nH]2)cc1`, the EC50 was > 100 µM. In the case of `O=C(CN1CCCCC1)Nc1ccc(-c2nc3ccccc3[nH]2)cc1`, the EC50 is reported as > 31 µM. In the case of `O=C(CN1CCOCC1)Nc1ccc(-c2nc3cc(C(F)(F)F)ccc3[nH]2)cc1`, the EC50 is reported as > 86 µM. For `O=C(CN1CCCC1)Nc1ccc(-c2nc3ccccc3[nH]2)cc1`, the EC50 was 19 µM.

Tested on: Coxsackievirus B2
Test: Antiviral activity against Human coxsackievirus B2 Ohio-1 infected in african green monkey Vero cells after 3 days by plaque reduction assay
Format: functional, organism-based, Coxsackievirus B2 (strain Ohio-1)
Settings: Enterovirus B, Vero, 72 h
Summary of the method: as §1
Molecule `CC(=O)Nc1ccc(-c2nc3ccccc3[nH]2)cc1` has an EC50 of 87 µM. With `O=C(CN1CCOCC1)Nc1ccc(-c2nc3ccccc3[nH]2)cc1` the EC50 was > 100 µM. With `O=C(CN1CCCCC1)Nc1ccc(-c2nc3ccccc3[nH]2)cc1` the EC50 was 17 µM. For `O=C(CN1CCOCC1)Nc1ccc(-c2nc3cc(C(F)(F)F)ccc3[nH]2)cc1`, the EC50 was > 100 µM. In the case of `O=C(CN1CCCC1)Nc1ccc(-c2nc3ccccc3[nH]2)cc1`, the EC50 is reported as 11 µM.
